Key:
[1] = Half life for the spontaneous hydrolysis in buffer was measured; format: ADME
Outline: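 Inhibitor (0.1 mM final) in 0.05 M Tris pH 7.8 with 10% v/v Me2SO. Spontaneous hydrolysis followed as absorbance rise at 270 nm (phenoxy), 280 nm (4-chlorophenoxy) or 277 nm (4-fluorophenoxy). Half-lives from first-order plots of ln(Af − At) vs time, Af being final absorbance of monophenyl ester plus phenol.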

[2] = target: Dipeptidyl peptidase 4 (Homo sapiens) (UniProt P27487)
[3] = target: Cathepsin B (Homo sapiens) (UniProt P07858); experiment: The second order inhibition rate constant for the compound was measured against cathepsin B; NI-No inhibition after 30 min of incubation of enzyme with inhibitor
Outline: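 Cathepsin B incubated with inhibitor in 100 mM KH2PO4, 1.33 mM EDTA, 2.7 mM fresh cysteine pH 6.0, 8-9% Me2SO, 23 °C. Aliquots assayed with Z-Arg-Arg-AMC, fluorescence at ex 380/em 460 nm. kobs from ln v/v0 vs time. NI means no inhibition after 30 min.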

[4] = target: Chymotrypsinogen A (Bos taurus) (UniProt P00766); experiment: The second order inhibition rate constant for the compound was measured against chymotrypsinogen
[5] = target: T1, Neutrophil elastase (Homo sapiens) (UniProt P08246); experiment: The second order inhibition rate constant for the compound was measured against HLE; NI-No inhibition after 30 min of incubation of enzyme with inhibitor
T1 sequence (whole entry): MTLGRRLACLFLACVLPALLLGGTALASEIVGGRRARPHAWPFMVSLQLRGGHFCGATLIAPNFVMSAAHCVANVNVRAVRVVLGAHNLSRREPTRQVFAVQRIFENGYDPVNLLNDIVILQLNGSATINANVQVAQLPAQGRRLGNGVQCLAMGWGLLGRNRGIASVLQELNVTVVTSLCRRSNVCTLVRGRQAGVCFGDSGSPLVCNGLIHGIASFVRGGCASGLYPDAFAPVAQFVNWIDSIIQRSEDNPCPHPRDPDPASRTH

[6] = target: T2, Papain (Carica papaya) (UniProt P00784); experiment: The second order inhibition rate constant for the compound was measured against papain; NI-No inhibition after 30 min of incubation of enzyme with inhibitor
T2 sequence (whole entry): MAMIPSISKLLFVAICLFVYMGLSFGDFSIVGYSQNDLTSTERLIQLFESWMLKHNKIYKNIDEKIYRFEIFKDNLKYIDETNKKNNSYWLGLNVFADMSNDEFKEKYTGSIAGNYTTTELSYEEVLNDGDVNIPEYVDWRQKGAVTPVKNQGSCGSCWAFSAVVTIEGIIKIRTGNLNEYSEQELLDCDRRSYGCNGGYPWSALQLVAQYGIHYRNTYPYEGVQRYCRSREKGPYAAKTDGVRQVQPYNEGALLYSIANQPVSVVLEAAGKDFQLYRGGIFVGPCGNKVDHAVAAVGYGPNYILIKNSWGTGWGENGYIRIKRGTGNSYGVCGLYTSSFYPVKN
Outline: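 Papain incubated with inhibitor in 50 mM Tris-HCl, 2 mM EDTA, 5 mM fresh cysteine pH 7.5, 8-9% Me2SO, 23 °C. Aliquots assayed with Bz-Arg-AMC, fluorescence at ex 380/em 460 nm. kobs from ln v/v0 vs time. NI means no inhibition after 30 min.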

[7] = target: T3, Chymotrypsin-like elastase family member 2A (Sus scrofa) (UniProt P08419); experiment: The second order inhibition rate constant for the compound was measured against PPE; NI-No inhibition after 30 min of incubation of enzyme with inhibitor
T3 sequence (whole entry): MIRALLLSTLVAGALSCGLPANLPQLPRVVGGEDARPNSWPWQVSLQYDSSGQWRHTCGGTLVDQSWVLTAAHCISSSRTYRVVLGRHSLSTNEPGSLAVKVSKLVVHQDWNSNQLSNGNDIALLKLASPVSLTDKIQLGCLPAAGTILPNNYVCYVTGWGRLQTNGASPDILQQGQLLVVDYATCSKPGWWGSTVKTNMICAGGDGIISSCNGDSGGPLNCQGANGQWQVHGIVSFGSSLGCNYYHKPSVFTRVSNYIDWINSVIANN

[8] = target: T4, Choline O-acetyltransferase (Rattus norvegicus) (UniProt P32738)
T4 sequence (whole entry): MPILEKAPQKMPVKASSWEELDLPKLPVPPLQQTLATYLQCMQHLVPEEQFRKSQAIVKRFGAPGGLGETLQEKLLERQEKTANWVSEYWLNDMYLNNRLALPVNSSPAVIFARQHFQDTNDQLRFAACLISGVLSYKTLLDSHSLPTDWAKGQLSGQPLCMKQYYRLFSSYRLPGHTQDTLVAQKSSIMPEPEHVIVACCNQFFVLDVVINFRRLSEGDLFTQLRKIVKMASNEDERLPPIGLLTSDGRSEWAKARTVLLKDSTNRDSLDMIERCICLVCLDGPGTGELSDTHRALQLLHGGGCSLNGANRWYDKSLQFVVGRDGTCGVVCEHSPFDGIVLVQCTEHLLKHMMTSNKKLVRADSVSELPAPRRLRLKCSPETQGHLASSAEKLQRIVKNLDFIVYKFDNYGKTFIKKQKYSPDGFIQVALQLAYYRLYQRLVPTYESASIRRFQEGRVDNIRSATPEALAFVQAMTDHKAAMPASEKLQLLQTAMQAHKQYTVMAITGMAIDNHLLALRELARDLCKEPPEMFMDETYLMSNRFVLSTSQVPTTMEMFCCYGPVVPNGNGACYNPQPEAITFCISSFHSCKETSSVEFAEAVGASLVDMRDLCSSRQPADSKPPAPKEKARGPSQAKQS

[9] = target: Chymotrypsinogen A (Bos taurus) (UniProt P00766)

Dipeptidyl peptidase 4 (Homo sapiens), sequence (P27487 whole entry, looked up): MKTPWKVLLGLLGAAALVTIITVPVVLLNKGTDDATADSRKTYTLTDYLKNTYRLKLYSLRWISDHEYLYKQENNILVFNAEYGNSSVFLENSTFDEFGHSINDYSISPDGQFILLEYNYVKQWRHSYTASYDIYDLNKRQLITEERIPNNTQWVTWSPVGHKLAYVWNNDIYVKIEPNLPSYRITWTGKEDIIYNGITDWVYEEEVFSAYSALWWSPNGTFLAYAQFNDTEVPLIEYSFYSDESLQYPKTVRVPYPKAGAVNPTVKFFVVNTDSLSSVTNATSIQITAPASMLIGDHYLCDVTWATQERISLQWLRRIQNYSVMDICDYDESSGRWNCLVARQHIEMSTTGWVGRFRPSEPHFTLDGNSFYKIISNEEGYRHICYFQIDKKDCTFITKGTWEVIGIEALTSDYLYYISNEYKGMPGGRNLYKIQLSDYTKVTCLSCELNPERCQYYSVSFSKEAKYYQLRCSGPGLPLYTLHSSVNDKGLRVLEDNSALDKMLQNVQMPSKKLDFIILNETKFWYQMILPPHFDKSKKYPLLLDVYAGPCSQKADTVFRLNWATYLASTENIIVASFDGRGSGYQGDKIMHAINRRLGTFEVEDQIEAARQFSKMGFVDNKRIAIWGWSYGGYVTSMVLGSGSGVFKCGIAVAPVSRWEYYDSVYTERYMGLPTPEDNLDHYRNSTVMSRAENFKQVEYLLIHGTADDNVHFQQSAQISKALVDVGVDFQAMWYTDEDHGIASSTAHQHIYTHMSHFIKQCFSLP

SMILES	half-life [1] [h]	K obs / 1 [2] [M⁻¹ s⁻¹]	K obs / 1 [3]	K obs / 1 [5]	K obs / 1 [6]	K obs / 1 [7]	further results
C[C@H](N)C(=O)N1CCCCC1P(=O)(Oc1ccc(F)cc1)Oc1ccc(F)cc1 (some centres not stated)	68	12					
NCCCC[C@H](N)C(=O)N1CCCCC1P(=O)(Oc1ccccc1)Oc1ccccc1 (some centres not stated)	> 48	4.2					
C[C@H](N)C(=O)N1CCCCC1P(=O)(Oc1ccc(Cl)cc1)Oc1ccc(Cl)cc1 (mixture of isomers) [listing 1 of 2 here]		156	No inhibition	No inhibition	No inhibition	No inhibition	K obs / 1 [4]: 18 M⁻¹ s⁻¹
Br.Br.NCCCC[C@H](N)C(=O)N1CCC[C@H]1P(=O)(Oc1ccccc1)Oc1ccccc1	52	1.7					
C[C@H](N)C(=O)N1CCCCC1P(=O)(Oc1ccccc1)Oc1ccccc1 (some centres not stated)	> 72	12.6					
C[C@H](N)C(=O)N1CCCCC1P(=O)(Oc1ccc(Cl)cc1)Oc1ccc(Cl)cc1 (some centres not stated) [listing 1 of 2 here]		1300					
C[C@H](N)C(=O)N1CCC[C@H]1P(=O)(Oc1ccccc1)Oc1ccccc1.Cl	23.1	1.2	No inhibition	No inhibition	No inhibition	No inhibition	K obs / 1 [8]: No inhibition; K obs / 1 [9]: No inhibition
C[C@H](N)C(=O)N1CCCCC1P(=O)(Oc1ccc(Cl)cc1)Oc1ccc(Cl)cc1 (some centres not stated) [listing 2 of 2 here]							T1/2 [1]: > 48 h
C[C@H](N)C(=O)N1CCC[C@H]1P(=O)(Oc1ccc(Cl)cc1)Oc1ccc(Cl)cc1	5.3	28	No inhibition	No inhibition	No inhibition	No inhibition	K obs / 1 [4]: 26 M⁻¹ s⁻¹
C[C@H](N)C(=O)N1CCCCC1P(=O)(Oc1ccc(Cl)cc1)Oc1ccc(Cl)cc1 (mixture of isomers) [listing 2 of 2 here]	67						

Reference: ChEMBL document CHEMBL1127410, “Dipeptide phosphonates as inhibitors of dipeptidyl peptidase IV” (J Med Chem, 1994)
